# Measurements from different studies.
# Each line is one published result; the experiments were not run side by side.
# Target: Protein-tyrosine kinase 6 (PTK6, Homo sapiens, UniProt Q13882)
SMILES,assay,setting,remaining binding
C[C@H]1CCN(c2nccc(-c3cnn4ncccc34)n2)C1,binding,1 µM,100%
CN([C@@H]1CCc2c(CC(=O)O)c3cc(S(C)(=O)=O)ccc3n2C1)S(=O)(=O)c1ccc(F)cc1,"cell-free assay, competition with immobilised ligand",1 µM,92%
F[C@@H]1CCN(c2nccc(-c3cnn4ncccc34)n2)C1,binding,1 µM,89%
Cc1c(NC(=O)c2cc(C(N)=O)nc3cc(F)ccc23)c(C(F)(F)F)nn1Cc1ccc(C#N)cc1,"cell-free assay, competition with immobilised ligand",1 µM,100%
CN(C)c1nccc(-c2cnc3ncccn23)n1,binding,1 µM,92%
CCc1ccccc1C(=O)Nc1n[nH]c2c(C)c(F)c(C3C(C#N)=C(C)N(C)C(C)=C3C#N)cc12,"cell-free assay, competition with immobilised ligand",1 µM,100%
FC(F)(F)Oc1cccc(-c2cnc3ccc(-c4ccncc4)nn23)c1,"cell-free assay, competition with immobilised ligand",5 µM,86%
N[C@@H]1CCN(c2nccc(-c3cnn4ncccc34)n2)C1,binding,1 µM,100%
CCN1CCN(Cc2ccc(C(=O)Nc3ccc(C)c(Oc4ccc5c(c4)CC(=O)N5)c3)cc2C(F)(F)F)CC1,"binding, competition with immobilised ligand",1 µM,100%
CC1CCCN1c1nccc(-c2cnn3ncccc23)n1 (stereo not drawn),binding,1 µM,89%
COc1cc(-c2cn(C3CCc4c(F)cccc4N(CC(F)(F)F)C3=O)nn2)ccc1-n1cnc(C)c1 (stereo not drawn),"cell-free assay, competition with immobilised ligand",1 µM,100%
COc1ncc2cc3ccccc3nc2c1C#N,"cell-free assay, competition with immobilised ligand",5 µM,100%
O=C(NCCCN1CCOCC1)c1ccc(Nc2ncc(Cl)c(-c3ccc(Cl)s3)n2)cc1,"binding, competition with immobilised ligand",1 µM,100%
COc1cnc(Nc2cccc(S(N)(=O)=O)c2)nc1N1CCN(c2ccccc2)CC1,"binding, competition with immobilised ligand",1 µM,100%
O=C(c1ccc(Nc2ncc(Cl)c(-c3ccc(Cl)s3)n2)cc1)N1CCC(N2CCCC2)CC1,"binding, competition with immobilised ligand",1 µM,79%
CCOC(=O)c1cc2cc(-c3cc(C(=O)NCc4ccc(C(=O)O)cc4)nn3C)ccc2[nH]1,"cell-free assay, competition with immobilised ligand",0.1 µM,98%
CN(CCCC(F)(F)F)c1nccc(-c2cnn3ncccc23)n1,binding,1 µM,97%
Nc1ncc2c(n1)-c1c([nH]c3ccc(C#CC4CC4)cc13)CCCC2,"binding, competition with immobilised ligand",1 µM,97%
CS(=O)(=O)NCC[C@H](NC(=O)c1cncc2c1cnn2-c1ccc(F)cc1)c1ccnc(S(C)(=O)=O)c1,"cell-free assay, competition with immobilised ligand",1 µM,96%
C[C@@H](c1ccc(-n2cnc3c(N)ncnc32)cc1)N1CCc2nn(C)c(Cc3ccccc3)c2C1=O,"binding, competition with immobilised ligand",0.1 µM,62%
O=C(NCC1CCOCC1)c1n[nH]cc1NC(=O)c1c(F)cccc1F,"binding, competition with immobilised ligand",1 µM,100%
